High-throughput results as filed in PubChem BioAssay.
UPR XBP1 act = activators of adaptive XBP1 UPR arm, primary screen, cell-based, CHO-XBP1 luciferase reporter, luminescence, uHTS. IRE1-XBP1 UPR activation; percent of tunicamycin response, DMSO as zero. activation, % at 20 µM. actives 0.33% (n = 330,000). AID 463104, 2010;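 active means versus positive control, 20 µM dose yields 30% or more activation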;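 further: 100% = tunicamycin at 10 µg/mL and 0% = DMSO only wells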
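Material: CHO-XBP1 cells stably carrying IRE1-XBP1-driven luciferase reporter | Medium: F12 with 10% serum | Compound dosing: 20 µM single concentration, DMSO 1% | Incubation: Overnight seeding at 37 °C, 6 h compound treatment at 37 °C | Detection: Steady-Glo luminescence read | Read-out basis: % activation of reporter signal versus tunicamycin and DMSO controls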
SKKanGAS inh = S. pyogenes SKKanGAS growth inhibitors in kanamycin, primary screen, streptokinase expression inhibitor project, SKKanGAS strain, BacTiter-Glo luminescence; 6 h; inhibition, % at 7.5 µM; actives 1.3% (n = 300,000); AID 1662, 2009;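 active means mean replicate score, as percent of positive control median, at least 50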;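 further: strain carries kanamycin resistance gene driven by streptokinase promoter and grows in 40 µg/ml kanamycin; loss of luminescence reflects streptokinase promoter inhibition or plain growth inhibition; 0% = median of DMSO wells and 100% = positive control at its reference dose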
Beta cell apopt = inhibitors of cytokine-induced beta cell apoptosis, primary screen, luminescence | INS-1E cytokine-induced death, ATP luminescence, 48 h; percent of positive-control rescue, neutral wells zero | actives 0.8% (n = 300,000) | protection from apoptosis, % (no concentration beside the values) | AID 435005, 2010;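 active means Every replicate reaches about 75%, or at least half do and their mean reaches it too, limit read from the data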;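 further: 0% = cytokine-treated negative control wells and 100% = positive control rescue; higher means more ATP so stronger rescue from cytokine killing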
CHOP UPR activ = activators of apoptotic CHOP UPR arm, primary screen, cell-based, CHO-CHOP luciferase reporter, luminescence, uHTS; activation, % at 10 µM; UPR activation; percent of tunicamycin response over DMSO baseline; actives 0.34% (n = 330,000);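 active means at 10 µM dose, activation of 40% or more, normalized to positive control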;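 further: 100% = tunicamycin at 10 µg/mL and 0% = DMSO alone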
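Assay system: CHO-CHOP cells, stable luciferase reporter of PERK-eIF2a-CHOP signalling / Buffer or medium: F12 plus 10% serum / Compound dosing: one dose, 10 µM in 0.5% DMSO / Times: 6 h compound treatment, 37 °C / Technique: luciferase luminescence / Read-out: % reporter activation, DMSO baseline versus tunicamycin full activation / Benchmarks: tunicamycin and DMSO controls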
Mdm2 MdmX PPI = inhibitors of human Mdm2-MdmX association, primary screen, cell-based, luminescence, split luciferase, SaOS-2, uHTS; inhibition, % at 8 µM; Protein Mdm4 (Homo sapiens) + E3 ubiquitin-protein ligase Mdm2 (Homo sapiens), …; SaOS-2 split-luciferase Mdm2/MdmX complementation; actives 3% (n = 330,000);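 active means inhibition of at least 50% at 8 µM in the primary screen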
CSC inhib = cancer stem cell viability inhibitors, primary screen, luminescence; cancer stem cell-like cells viability; inhibition, % at 7.5 µM; actives 1.1% (n = 300,000); in the data active means inhibition above about 75%; tested in HMLE shEcad cells
Mdm2-MdmX conf = Mdm2-MdmX complex disruptors, retested hits, confirmation, luminescence, single concentration; shares compounds with Mdm2 MdmX PPI; Mdm2-MdmX binding, luminescent assay; inhibition, % at 8 µM; actives 55% (n = 10,000); AID 489028, 2010; in the data active means inhibition above about 40%
Full FLuc ctr = full-length luciferase signal inhibition, confirmation, counter-screen for Mdm2/MdmX interaction inhibitor project, cell-based, single concentration, SaOS-2 | shares compounds with Mdm2 MdmX PPI | actives 77% (n = 6,200) | inhibition, % at 8 µM | SaOS-2 full-length luciferase counterscreen, luminescence;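 active means mean inhibition at 8 µM reaching about 37%, which flags the compound as non-specific, limit read from the data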;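 further: p53-null SaOS-2 cells with luciferase driven by a doxycycline-inducible promoter; compound on cells about two nights before reading with doxycycline added after day one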
Active calls of the source: *; ? = inconclusive; . = no result shown. The list is not random: actives were taken first. Their share in the collection is about 4.8%.

SMILES	UPR XBP1 act	SKKanGAS inh	Beta cell apopt	CHOP UPR activ	Mdm2 MdmX PPI	CSC inhib	Mdm2-MdmX conf	Full FLuc ctr
Cn1c2c(c(=O)n(C)c1=O)C(C(F)(F)F)(C(F)(F)F)N=C(c1ccc(Cl)cc1)N2	7.5	15.0	139.4*	15.1	94.4*	.	90.2*	51.5*
CN1CCN(c2cc3c(c4c2[nH]c2ccccc24)C(=O)CC(C)(C)C3)CC1	-0.1	-3.4	.	3.0	56.5*	5.8	20.9	.
Cc1cccc(C)c1Nc1ncnc2ccccc12	-2.1	1.0	.	2.1	-13.7	-6.1	.	.
CC(=O)Nc1ccc2c(c1)n(C)c(=O)n2C	0.1	-3.4	-3.1	0.2	65.6*	-0.8	10.3	.
O=C1C=C(Nc2cccc3cccnc23)c2ccccc2C1=O	24.0	63.2*	-6.0	12.5	63.2*	58.0	56.8*	70.0*
COC(=O)C1=C(C)N=c2s/c(=C3\C(=O)Nc4ccccc43)c(=O)n2C1c1ccccc1 (stereo not drawn)	10.2	13.0	.	1.1	47.3	.	.	.
CC(=O)Nc1ccc(S(=O)(=O)NCCSc2ccccn2)cc1	-0.8	-4.9	.	-3.3	-3.1	3.3	.	.
CC1=NNC(=O)/C1=C\c1cn(-c2ccccc2)nc1-c1cccs1	-8.7	5.8	98.8*	-8.6	83.1*	81.3*	56.4*	25.7
CCCCCCSc1ccc([C@@H]2[C@@H]3C(=O)N(CC)C(=O)[C@@H]3[C@]3(C(=O)OC)CCCCN23)cc1	-3.6	.	0.1	0.1	51.5*	68.2	5.7	.
N#CC1=C(N)Oc2cc(N)ccc2C1c1cc(Br)cs1 (stereo not drawn)	0.1	3.0	19.2	-0.6	58.4*	60.4	28.9	.
Cc1cc(N/N=C/c2ccc(Cl)cc2Cl)nc(NCc2ccccc2)n1	2.3	92.3*	.	2.1	71.2*	?	31.1	.
Cc1ccc(C)c(N2CCN(S(=O)(=O)c3c(C)noc3/C=C/N(C)C)CC2)c1	-4.7	26.2	-2.0	-1.3	56.0*	40.9	28.4	.
Cc1ccc(OCC(=O)NN=C2C3CC4CC(C3)CC2C4)cc1	0.3	.	-3.0	1.3	9.8	.	.	.
Cc1ccccc1Cn1c(CN2CCN(c3ccc(F)cc3)CC2)nc2c1c(=O)n(C)c(=O)n2C	-1.5	3.6	8.1	2.7	62.1*	58.2	27.6	.
Cc1cccc(C(=O)OC(C)C(=O)Nc2ccc(S(=O)(=O)N3CCCC3)cc2)c1O (stereo not drawn)	-4.3	1.8	1.7	-2.3	11.8	-17.2	.	.
COc1ccc(N2CCN(C(CNC(=O)C(=O)NCC(OC)OC)c3ccco3)CC2)cc1 (stereo not drawn)	-1.4	3.0	-3.0	0.7	-4.0	-9.7	.	.
COc1ccccc1Nc1nc(-c2sc(N)nc2C)cs1	-3.7	22.8	-0.6	0.0	10.1	-10.0	.	.
Cc1cccc(-c2nc3c(c(SCC(=O)N4CCOCC4)n2)COC(C)(C)C3)c1	-2.6	-3.3	-4.2	-0.7	7.2	5.9	.	.
COC(=O)c1c(NC(=O)COC(=O)CC(NC(C)=O)c2ccccc2)sc(C)c1C (stereo not drawn)	-0.9	3.0	-1.3	2.2	17.7	-7.5	.	.
CC1=NN(c2ccccc2)C(=O)/C1=C\C=C\c1ccccc1	-1.0	2.5	38.7	3.1	66.4*	101.8*	44.6*	28.9
COC(=O)c1ccc(C(NC(=O)OCc2ccccc2)/C(F)=C/[C@@H](C)C(=O)NCc2ccc(OC)c(OC)c2)cc1 (stereo partly drawn)	1.7	.	3.8	-2.8	88.8*	-0.1	4.7	.
CC(=O)N1c2ccc(S(=O)(=O)NCCC(=O)N3CCC(C)CC3)cc2CC1C (stereo not drawn)	-2.0	-5.4	.	2.1	22.3	-17.3	.	.
Cc1ccc(NS(=O)(=O)c2cc([N+](=O)[O-])ccc2NNC(=S)Nc2cc(C)ccc2C)c(C)c1	0.1	40.6	?	5.1	93.7*	80.5*	88.0*	38.6*
COc1ccc(CNc2ncc(-c3ccc(F)cc3)n2C)c2ccccc12	-9.9	22.4	-1.6	-6.1	56.7*	8.2	25.3	.
COc1ccccc1N1C(=O)C2CC(C)=C(C)CC2C1=O (stereo not drawn)	-0.3	-2.5	-4.7	-0.3	1.1	0.1	.	.
SMILES	UPR XBP1 act	SKKanGAS inh	Beta cell apopt	CHOP UPR activ	Mdm2 MdmX PPI	CSC inhib	Mdm2-MdmX conf	Full FLuc ctr
CCc1cccc(C)c1NC(=S)NCCc1c(C)[nH]c2ccc(C)cc12	1.6	10.0	3.3	-1.4	64.3*	5.3	54.1*	40.6*
COc1ccc(-c2csc(/C(C#N)=C\c3ccc(OC)c([N+](=O)[O-])c3)n2)cc1	0.4	-5.8	7.9	1.5	53.7*	0.9	15.9	.
CCOc1ccc2c(C)nc(NC3=NC(C)(C)C=C(C)N3)nc2c1	-2.5	-1.1	-0.9	2.1	50.4*	25.4	33.9	.
CCc1ccc2oc(C(=O)NC3CCS(=O)(=O)C3)cc(=O)c2c1 (stereo not drawn)	15.2	8.0	.	-1.8	-8.4	.	.	.
O=C(NCc1ccccc1CN1CCCC1)C1CCN(C(=O)c2ccc(F)cc2)CC1	-0.3	.	.	-0.2	-2.8	.	.	.
CCc1nnc(NC(=O)CSc2nnc(-c3ccccc3O)n2-c2ccc(C)cc2C)s1	-0.5	33.3	5.4	-2.9	62.6*	34.4	53.1*	61.0*
CCc1ccc(-c2nc(CN3CCC(C(=O)NCc4ccc(F)cc4)CC3)c(C)o2)cc1	6.3	-4.0	10.9	0.0	57.8*	16.0	42.0*	66.6*
CCN(CC)S(=O)(=O)c1ccc(OC)c(NC(=O)CSCc2c(C)noc2C)c1	-3.5	.	-1.8	-0.3	20.4	.	.	.
CN(C)C(=O)CCc1ccc2c3c([nH]c2c1)[C@]1(CCC2CCCC2)[C@@H](C(=O)N2CCOCC2)C[C@H](CC(=O)NCCC2=CCCCC2)C(=O)N1CC3	1.2	.	.	3.3	54.4*	.	57.0*	60.7*
Cc1[nH]c2ccccc2c1/C=N/Nc1cccc(C(=O)O)c1	-3.2	12.8	-10.7	-4.4	-20.2	3.6	.	.
COc1ccc(CCN(C)C(=O)CN2C(=O)NC3(CCCc4ccccc43)C2=O)cc1OC (stereo not drawn)	-2.2	-13.0	1.9	-3.0	11.8	-8.0	.	.
CC(Nc1nc(-c2ccc(F)cc2)cs1)c1nc2cc(Cl)c(N3CCCCC3)cc2n1CCCO (stereo not drawn)	6.3	21.5	16.1	0.1	74.8*	26.9	17.6	.
O=C(COc1ccccc1F)Nc1cc(S(=O)(=O)Nc2cccc(Cl)c2)ccc1O	-1.8	.	-3.9	-1.7	-7.7	.	.	.
